Measurements from ChEMBL document CHEMBL5247577, “Improved Selective Class I HDAC and Novel Selective HDAC3 Inhibitors: Beyond Hydroxamic Acids and Benzamides” (ACS Med Chem Lett, 2019).
Active and inactive are the calls of the source. No cut-off for these calls is given here.

What was measured:
Histone deacetylase = assay: Inhibition of HDAC in human HeLa cells using FLUOR DE LYS-SIRT1 as fluorogenic substrate incubated for 4 hrs by spectrophotometer based analysis; type: cell-based
Histone deacetylase 1 = Histone deacetylase 1 (Homo sapiens, UniProt Q13547); assay: Inhibition of human recombinant his tagged HDAC1 expressed in baculovirus expression system using FLUOR DE LYS-SIRT1 as fluorogenic substrate preincubated for 10 mins followed by substrate addition and measured after 1 hr by spectrophotometer based analysis
Histone deacetylase 2 = Histone deacetylase 2 (Homo sapiens, UniProt Q92769); assay: Inhibition of human HDAC2
[1] = biological target: Histone deacetylase 5 (Homo sapiens) (UniProt Q9UQL6); assay: Inhibition of human HDAC5 at 5 uM
[2] = biological target: T1, Protein deacetylase HDAC6 (Homo sapiens, UniProt Q9UBN7); assay: Inhibition of human HDAC6
T1 sequence (Q9UBN7 whole entry): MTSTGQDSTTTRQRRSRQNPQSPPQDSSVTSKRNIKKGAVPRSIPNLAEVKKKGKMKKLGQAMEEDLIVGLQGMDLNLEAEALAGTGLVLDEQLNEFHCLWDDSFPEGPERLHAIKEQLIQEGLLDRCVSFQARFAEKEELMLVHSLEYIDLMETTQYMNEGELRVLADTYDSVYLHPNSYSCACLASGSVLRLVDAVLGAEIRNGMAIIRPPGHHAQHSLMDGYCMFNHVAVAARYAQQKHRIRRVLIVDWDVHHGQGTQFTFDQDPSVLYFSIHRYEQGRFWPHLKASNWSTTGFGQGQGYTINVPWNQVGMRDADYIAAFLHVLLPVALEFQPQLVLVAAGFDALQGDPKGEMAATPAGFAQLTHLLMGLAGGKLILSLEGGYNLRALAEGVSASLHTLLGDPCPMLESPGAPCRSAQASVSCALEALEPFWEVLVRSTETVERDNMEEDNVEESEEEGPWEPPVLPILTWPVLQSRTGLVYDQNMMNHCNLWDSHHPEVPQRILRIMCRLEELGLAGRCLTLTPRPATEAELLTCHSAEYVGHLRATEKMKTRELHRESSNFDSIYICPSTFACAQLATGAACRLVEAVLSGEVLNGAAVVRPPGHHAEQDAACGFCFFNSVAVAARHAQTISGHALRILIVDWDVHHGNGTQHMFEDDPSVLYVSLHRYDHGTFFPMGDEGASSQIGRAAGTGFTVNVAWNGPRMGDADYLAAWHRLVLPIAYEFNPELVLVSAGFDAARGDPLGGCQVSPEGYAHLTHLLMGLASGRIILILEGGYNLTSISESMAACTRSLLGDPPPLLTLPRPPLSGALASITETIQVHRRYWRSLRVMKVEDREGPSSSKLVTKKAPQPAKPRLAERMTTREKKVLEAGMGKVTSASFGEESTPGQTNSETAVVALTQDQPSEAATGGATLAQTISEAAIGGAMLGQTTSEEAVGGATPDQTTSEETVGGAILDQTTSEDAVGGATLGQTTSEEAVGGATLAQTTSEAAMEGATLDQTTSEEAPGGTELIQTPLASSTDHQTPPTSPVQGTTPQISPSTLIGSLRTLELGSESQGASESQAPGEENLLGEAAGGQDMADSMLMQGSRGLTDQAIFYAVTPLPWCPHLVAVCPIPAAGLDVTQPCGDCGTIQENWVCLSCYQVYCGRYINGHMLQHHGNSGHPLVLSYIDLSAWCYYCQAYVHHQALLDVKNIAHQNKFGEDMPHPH

[3] = biological target: Histone deacetylase 4 (Homo sapiens) (UniProt P56524); assay: Inhibition of human HDAC4 at 5 uM
Cytochrome P450 3A4 = Cytochrome P450 3A4 (Homo sapiens, UniProt P08684); assay: Inhibition of CYP3A4 (unknown origin); type: ADME
Cytochrome P450 2D6 = Cytochrome P450 2D6 (Homo sapiens, UniProt P10635); assay: Inhibition of CYP2D6 (unknown origin); type: ADME
Cytochrome P450 2C9 = Cytochrome P450 2C9 (Homo sapiens, UniProt P11712); assay: Inhibition of CYP2C9 (unknown origin); type: ADME
[4] = Genotoxicity in Salmonella typhimurium by Ames test; type: toxicity; conditions: salmonella enterica subsp. enterica serovar typhimurium
How it was run: (§1)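 Bacterial reverse mutation assay in two strains, Salmonella typhimurium and Escherichia coli, scoring reverse mutations.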

[5] = Genotoxicity in Escherichia coli by Ames test; type: toxicity; how it was run: as §1
[6] = Permeability of the compound in porcine brain endothelial cells by BBB assay; type: ADME, cell-based, Sus scrofa, Endothelial cell; conditions: pig; read-out: permeability
[7] = biological target: T2, Voltage-gated inwardly rectifying potassium channel KCNH2 (Homo sapiens, UniProt Q12809); assay: Inhibition of hERG potassium channel incubated for 4 hrs by fluorescence polarization assay; type: toxicity
[8] = biological target: T2, Voltage-gated inwardly rectifying potassium channel KCNH2; assay: Inhibition of hERG by patch clamp assay; type: toxicity
[9] = biological target: Sodium channel protein type 5 subunit alpha (Homo sapiens, UniProt Q14524); assay: Inhibition of Nav1.5 (unknown origin)
[10] = Unbound fraction in human plasma; type: ADME, cell-free
[11] = Oral bioavailability in Wistar rat at 10 mg/kg by LC/MS/MS analysis; type: ADME, organism-based; conditions: in vivo
How it was run: (§2)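 Compound dosed as the tartrate salt. Oral doses were 20 mg/kg in mouse, 10 mg/kg in rat and 5 mg/kg in minipig.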

[12] = Oral bioavailability in Gottigen pig by LC/MS/MS analysis; type: ADME, organism-based, Sus scrofa; conditions: in vivo; how it was run: as §2
[13] = Clearance in Gottigen pig plasma by LC/MS/MS analysis; type: ADME, Sus scrofa; how it was run: as §2
[14] = Volume of distribution at steady state in NMRI mouse at 20 mg/kg, po or 2 mg/kg, iv by LC/MS/MS analysis; type: ADME, organism-based; conditions: in vivo; how it was run: as §2
[15] = Volume of distribution at steady state in Wistar rat at 10 mg/kg, po or 2 mg/kg,iv by LC/MS/MS analysis; type: ADME, organism-based; conditions: in vivo; how it was run: as §2
[16] = Volume of distribution at steady state in Gottigen pig by LC/MS/MS analysis; type: ADME, Sus scrofa; conditions: in vivo, read-out: Vdss; how it was run: as §2
[17] = Half life in NMRI mouse plasma at 20 mg/kg, po or 2 mg/kg, iv by LC/MS/MS analysis; type: ADME, organism-based; how it was run: as §2
[18] = Half life in Wistar rat plasma at 10 mg/kg, po or 2 mg/kg,iv by LC/MS/MS analysis; type: ADME, organism-based; how it was run: as §2
[19] = Half life in Gottigen pig plasma by LC/MS/MS analysis; type: ADME, Sus scrofa; how it was run: as §2
[20] = AUC in NMRI mouse plasma at 5 to 20 mg/kg, po by LC/MS/MS analysis; type: ADME, organism-based; set-up: route po; conditions: in vivo, dose 5-20 mg/kg
How it was run: (§3)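 Compound given orally as its tartrate salt at 20 mg/kg in mouse, 10 mg/kg in rat and 5 mg/kg in minipig.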

[21] = AUC in Wistar rat plasma at 5 to 20 mg/kg, po by LC/MS/MS analysis; type: ADME, organism-based; set-up: route po; conditions: dose 5-20 mg/kg; how it was run: as §3
[22] = AUC in Gottigen pig plasma 5 to 20 mg/kg, po by LC/MS/MS analysis; type: ADME, organism-based, Sus scrofa; set-up: route po; conditions: dose 5-20 mg/kg; how it was run: as §3

T2 sequence (Q12809 whole entry): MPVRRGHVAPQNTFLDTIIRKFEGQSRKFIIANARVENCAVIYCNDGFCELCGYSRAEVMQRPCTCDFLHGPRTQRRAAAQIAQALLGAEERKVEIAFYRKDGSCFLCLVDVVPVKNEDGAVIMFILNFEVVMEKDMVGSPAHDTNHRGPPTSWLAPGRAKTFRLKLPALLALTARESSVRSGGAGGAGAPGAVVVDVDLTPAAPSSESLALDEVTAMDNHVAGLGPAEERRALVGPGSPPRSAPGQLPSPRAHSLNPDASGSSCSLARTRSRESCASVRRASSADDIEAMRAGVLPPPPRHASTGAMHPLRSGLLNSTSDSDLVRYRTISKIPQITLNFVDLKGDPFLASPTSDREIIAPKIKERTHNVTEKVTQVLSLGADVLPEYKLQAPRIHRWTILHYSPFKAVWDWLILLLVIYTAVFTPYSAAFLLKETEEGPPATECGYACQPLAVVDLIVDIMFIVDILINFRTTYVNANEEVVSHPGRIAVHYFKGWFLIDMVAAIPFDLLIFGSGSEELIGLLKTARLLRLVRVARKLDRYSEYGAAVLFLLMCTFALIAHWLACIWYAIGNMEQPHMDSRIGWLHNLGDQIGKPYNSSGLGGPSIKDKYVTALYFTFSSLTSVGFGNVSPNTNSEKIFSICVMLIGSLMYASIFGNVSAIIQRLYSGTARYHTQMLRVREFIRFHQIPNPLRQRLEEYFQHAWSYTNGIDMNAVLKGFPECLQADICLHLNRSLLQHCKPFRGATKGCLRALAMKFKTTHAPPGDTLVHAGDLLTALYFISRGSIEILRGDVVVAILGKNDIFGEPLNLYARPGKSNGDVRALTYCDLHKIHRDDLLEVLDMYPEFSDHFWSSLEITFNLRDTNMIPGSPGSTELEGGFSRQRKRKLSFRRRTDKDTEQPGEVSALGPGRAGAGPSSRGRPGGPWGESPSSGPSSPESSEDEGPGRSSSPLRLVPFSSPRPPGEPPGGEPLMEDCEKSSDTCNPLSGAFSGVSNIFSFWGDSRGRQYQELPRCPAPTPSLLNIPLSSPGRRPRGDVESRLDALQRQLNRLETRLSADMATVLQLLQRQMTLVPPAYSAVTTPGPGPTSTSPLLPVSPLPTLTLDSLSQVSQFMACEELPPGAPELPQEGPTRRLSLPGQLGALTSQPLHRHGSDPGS
Histone deacetylase 2, sequence (Q92769 whole entry): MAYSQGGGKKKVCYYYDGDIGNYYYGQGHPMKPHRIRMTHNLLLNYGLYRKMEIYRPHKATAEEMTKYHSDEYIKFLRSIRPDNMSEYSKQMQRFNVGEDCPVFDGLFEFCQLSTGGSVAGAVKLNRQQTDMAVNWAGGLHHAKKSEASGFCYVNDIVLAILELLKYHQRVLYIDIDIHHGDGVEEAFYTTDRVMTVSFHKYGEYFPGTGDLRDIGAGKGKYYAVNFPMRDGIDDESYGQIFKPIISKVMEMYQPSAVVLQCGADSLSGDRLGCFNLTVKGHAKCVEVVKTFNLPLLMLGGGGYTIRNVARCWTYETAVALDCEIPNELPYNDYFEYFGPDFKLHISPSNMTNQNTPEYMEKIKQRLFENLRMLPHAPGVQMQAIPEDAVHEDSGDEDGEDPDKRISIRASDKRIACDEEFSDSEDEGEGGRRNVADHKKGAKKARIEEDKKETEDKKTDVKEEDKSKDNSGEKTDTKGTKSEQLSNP
Cytochrome P450 3A4, sequence (P08684 whole entry): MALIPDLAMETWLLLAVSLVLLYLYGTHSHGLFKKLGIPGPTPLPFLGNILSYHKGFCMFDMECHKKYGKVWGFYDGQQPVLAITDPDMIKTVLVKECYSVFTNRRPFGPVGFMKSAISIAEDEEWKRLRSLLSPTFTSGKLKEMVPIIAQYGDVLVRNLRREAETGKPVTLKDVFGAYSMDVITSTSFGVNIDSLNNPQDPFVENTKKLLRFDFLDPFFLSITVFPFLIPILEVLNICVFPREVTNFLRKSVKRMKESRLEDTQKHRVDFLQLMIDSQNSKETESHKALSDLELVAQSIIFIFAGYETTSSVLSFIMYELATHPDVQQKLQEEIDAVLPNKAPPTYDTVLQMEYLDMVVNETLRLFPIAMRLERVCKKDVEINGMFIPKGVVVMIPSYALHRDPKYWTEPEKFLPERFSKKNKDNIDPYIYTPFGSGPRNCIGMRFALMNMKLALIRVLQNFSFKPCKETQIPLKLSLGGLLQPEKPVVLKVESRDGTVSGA
Sodium channel protein type 5 subunit alpha, sequence (Q14524 whole entry): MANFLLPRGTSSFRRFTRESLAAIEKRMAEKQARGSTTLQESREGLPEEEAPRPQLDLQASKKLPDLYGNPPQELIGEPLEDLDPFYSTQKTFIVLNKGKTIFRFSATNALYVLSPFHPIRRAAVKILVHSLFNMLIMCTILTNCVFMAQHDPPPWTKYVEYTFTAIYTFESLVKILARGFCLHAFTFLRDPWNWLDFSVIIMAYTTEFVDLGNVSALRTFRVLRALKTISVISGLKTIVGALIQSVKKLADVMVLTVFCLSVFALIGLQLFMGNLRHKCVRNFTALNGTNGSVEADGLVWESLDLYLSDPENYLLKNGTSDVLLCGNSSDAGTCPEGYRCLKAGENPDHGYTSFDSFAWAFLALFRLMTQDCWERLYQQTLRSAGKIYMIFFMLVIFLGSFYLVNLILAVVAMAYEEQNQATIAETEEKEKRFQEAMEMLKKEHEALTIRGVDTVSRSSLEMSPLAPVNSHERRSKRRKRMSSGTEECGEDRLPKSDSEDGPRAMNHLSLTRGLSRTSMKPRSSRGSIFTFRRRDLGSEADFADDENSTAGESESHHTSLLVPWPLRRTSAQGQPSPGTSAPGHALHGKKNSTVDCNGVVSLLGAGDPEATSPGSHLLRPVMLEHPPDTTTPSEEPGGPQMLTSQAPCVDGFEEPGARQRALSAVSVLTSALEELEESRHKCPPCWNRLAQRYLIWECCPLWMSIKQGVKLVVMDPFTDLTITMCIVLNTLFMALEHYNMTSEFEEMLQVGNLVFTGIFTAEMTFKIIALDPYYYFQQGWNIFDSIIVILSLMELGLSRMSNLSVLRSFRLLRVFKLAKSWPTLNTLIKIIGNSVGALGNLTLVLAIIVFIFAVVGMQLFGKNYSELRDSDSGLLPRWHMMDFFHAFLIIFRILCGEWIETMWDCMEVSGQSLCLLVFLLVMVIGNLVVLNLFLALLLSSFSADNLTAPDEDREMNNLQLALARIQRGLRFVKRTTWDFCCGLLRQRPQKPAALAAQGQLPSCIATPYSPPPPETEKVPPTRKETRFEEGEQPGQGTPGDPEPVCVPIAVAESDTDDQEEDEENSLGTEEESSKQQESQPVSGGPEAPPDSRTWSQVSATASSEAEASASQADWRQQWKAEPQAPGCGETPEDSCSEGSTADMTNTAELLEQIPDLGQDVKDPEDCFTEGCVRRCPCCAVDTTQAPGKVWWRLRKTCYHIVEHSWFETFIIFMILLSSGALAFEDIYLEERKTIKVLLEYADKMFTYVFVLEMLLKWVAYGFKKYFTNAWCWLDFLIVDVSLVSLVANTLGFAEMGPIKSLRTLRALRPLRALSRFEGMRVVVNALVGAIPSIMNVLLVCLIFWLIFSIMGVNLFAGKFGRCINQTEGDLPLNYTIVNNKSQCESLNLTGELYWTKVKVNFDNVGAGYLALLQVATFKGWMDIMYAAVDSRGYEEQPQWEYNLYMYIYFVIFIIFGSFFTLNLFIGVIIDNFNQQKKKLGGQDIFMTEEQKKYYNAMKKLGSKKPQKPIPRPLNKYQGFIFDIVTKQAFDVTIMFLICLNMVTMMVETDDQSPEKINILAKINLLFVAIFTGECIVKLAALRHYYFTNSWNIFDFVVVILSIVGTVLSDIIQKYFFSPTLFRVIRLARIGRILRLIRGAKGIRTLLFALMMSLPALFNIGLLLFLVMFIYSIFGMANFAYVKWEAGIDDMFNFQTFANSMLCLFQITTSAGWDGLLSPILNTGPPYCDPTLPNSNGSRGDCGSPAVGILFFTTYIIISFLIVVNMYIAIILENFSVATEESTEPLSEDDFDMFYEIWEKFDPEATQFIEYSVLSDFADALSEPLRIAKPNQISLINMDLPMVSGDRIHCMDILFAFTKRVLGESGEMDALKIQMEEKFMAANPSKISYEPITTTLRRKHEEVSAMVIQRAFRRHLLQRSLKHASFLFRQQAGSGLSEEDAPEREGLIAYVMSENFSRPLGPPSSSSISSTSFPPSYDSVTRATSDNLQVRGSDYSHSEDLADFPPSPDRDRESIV
Cytochrome P450 2D6, sequence (P10635 whole entry): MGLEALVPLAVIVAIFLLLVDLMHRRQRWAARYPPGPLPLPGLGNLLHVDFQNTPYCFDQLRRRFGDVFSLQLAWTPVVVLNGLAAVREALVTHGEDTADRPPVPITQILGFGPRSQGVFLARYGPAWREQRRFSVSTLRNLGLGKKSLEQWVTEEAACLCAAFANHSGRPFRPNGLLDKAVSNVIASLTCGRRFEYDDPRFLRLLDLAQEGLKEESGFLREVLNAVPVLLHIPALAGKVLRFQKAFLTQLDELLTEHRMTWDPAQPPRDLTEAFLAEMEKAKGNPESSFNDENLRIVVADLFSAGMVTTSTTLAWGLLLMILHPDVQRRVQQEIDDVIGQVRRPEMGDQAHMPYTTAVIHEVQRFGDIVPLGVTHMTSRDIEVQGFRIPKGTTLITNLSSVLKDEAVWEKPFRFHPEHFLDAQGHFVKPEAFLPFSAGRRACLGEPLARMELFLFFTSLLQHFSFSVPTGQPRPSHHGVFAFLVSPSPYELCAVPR

Structure (SMILES): CCC(=O)CCCCC[C@H](NC(=O)C1CN(C)C1)c1ncc(-c2cc3ccccc3nc2OC)o1
- EC50 (Histone deacetylase): 0.05 µM
- IC50 (Histone deacetylase 1): 0.0017 µM
- IC50 (Histone deacetylase 2): 0.0028 µM
- inhibition [1]: inactive
- IC50 [2]: 0.177 µM
- inhibition [3]: inactive
- IC50 (Cytochrome P450 3A4): > 20 µM
- IC50 (Cytochrome P450 2D6): > 20 µM
- IC50 (Cytochrome P450 2C9): > 20 µM
- Activity [4]: Non-Toxic
- Activity [5]: Non-Toxic
- Papp [6]: 10.5 ×10⁻⁶ cm/s
- IC50 [7]: 3.6 µM
- IC50 [8]: 10 µM
- IC50 [9]: > 16 µM
- fraction unbound [10]: 0.018
- bioavailability [11]: 100%
- bioavailability [12]: 30%
- clearance [13]: 20 mL/min/kg
- Vdss [14]: 3.2 L/kg
- Vdss [15]: 5.3 L/kg
- Vd [16]: 0.64 L/kg
- half-life [17]: 3.3 h
- half-life [18]: 3.3 h
- half-life [19]: 3.7 h
- AUC [20]: 9.3 µM·h
- AUC [21]: 21.5 µM·h
- AUC [22]: 2.6 µM·h
